Laboratory results: ChEMBL document CHEMBL1212768, “Screening and quantification of the expression of antibiotic resistance genes in Acinetobacter baumannii with a microarray” (2010)
Values after ≈ are worked out from the molar mass of the structure shown.

How the values were obtained:
Assay type in all cases: functional
Acinetobacter baumannii [1] = assay: Antibacterial activity against Acinetobacter baumannii BM4587 by antimicrobial susceptibility assay
Procedure, shortened: (§1)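 MICs measured by Etest on Mueller-Hinton agar. Disk diffusion on the same medium was used for susceptibility screening. Strains were grown at 37°C in brain heart infusion broth or agar. Mutants were picked from antibiotic gradient plates, taking colonies growing above the normal MIC. Those resistant to several drug classes by diffusion were kept.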

Acinetobacter baumannii [2] = assay: Antibacterial activity against multidrug-resistant Acinetobacter baumannii BM4666 by antimicrobial susceptibility assay; procedure, shortened: as §1
Acinetobacter baumannii [3] = assay: Antibacterial activity against Acinetobacter baumannii CIP70-10 by antimicrobial susceptibility assay; procedure, shortened: as §1
Acinetobacter baumannii [4] = assay: Antibacterial activity against multidrug-resistant Acinetobacter baumannii BM4676 by antimicrobial susceptibility assay; procedure, shortened: as §1
Acinetobacter baumannii [5] = assay: Antibacterial activity against multidrug-resistant Acinetobacter baumannii BM4668 by antimicrobial susceptibility assay; procedure, shortened: as §1
Acinetobacter baumannii [6] = assay: Antibacterial activity against multidrug-resistant Acinetobacter baumannii AYE by antimicrobial susceptibility assay; procedure, shortened: as §1
Acinetobacter baumannii [7] = assay: Antibacterial activity against Acinetobacter baumannii BM4467 by antimicrobial susceptibility assay; procedure, shortened: as §1
Acinetobacter baumannii [8] = assay: Antibacterial activity against multidrug-resistant Acinetobacter baumannii BM4665 by antimicrobial susceptibility assay; procedure, shortened: as §1
Acinetobacter baumannii [9] = assay: Antibacterial activity against multidrug-resistant Acinetobacter baumannii BM4675 by antimicrobial susceptibility assay; procedure, shortened: as §1
Acinetobacter baumannii [10] = assay: Antibacterial activity against Acinetobacter baumannii BM4454 by antimicrobial susceptibility assay; procedure, shortened: as §1

Molecule | MIC (Acinetobacter baumannii [1]) [mg/L] | MIC (Acinetobacter baumannii [2]) [mg/L] | MIC (Acinetobacter baumannii [3]) [mg/L] | MIC (Acinetobacter baumannii [4]) [mg/L] | MIC (Acinetobacter baumannii [5]) [mg/L] | MIC (Acinetobacter baumannii [6]) [mg/L] | MIC (Acinetobacter baumannii [7]) [mg/L] | MIC (Acinetobacter baumannii [8]) [mg/L] | MIC (Acinetobacter baumannii [9]) [mg/L] | MIC (Acinetobacter baumannii [10]) [mg/L]
CO[C@H]1/C=C/O[C@@]2(C)Oc3c(C)c(O)c4c(O)c(c(/C=N/N5CCN(C)CC5)c(O)c4c3C2=O)NC(=O)/C(C)=C\C=C\[C@H](C)[C@H](O)[C@@H](C)[C@@H](O)[C@@H](C)[C@H](OC(C)=O)[C@@H]1C [RIFAMPIN] | 1.5 (≈ 1.82 µM) | 3 (≈ 3.65 µM) | 4 (≈ 4.86 µM) | 2 (≈ 2.43 µM) | 3 (≈ 3.65 µM) | 16 (≈ 19.4 µM) | 2 (≈ 2.43 µM) | 1.5 (≈ 1.82 µM) | > 32 | 2 (≈ 2.43 µM)
CO/N=C(\C(=O)N[C@@H]1C(=O)N2C(C(=O)[O-])=C(C[N+]3(C)CCCC3)CS[C@H]12)c1csc(N)n1 [CEFEPIME] | 0.75 (≈ 1.56 µM) | 2 (≈ 4.16 µM) | 1.5 (≈ 3.12 µM) | 32 (≈ 66.6 µM) | 3 (≈ 6.24 µM) | > 256 | 1.5 (≈ 3.12 µM) | 8 (≈ 16.6 µM) | 8 (≈ 16.6 µM) | 3 (≈ 6.24 µM)
O=C(N[C@H](CO)[C@H](O)c1ccc([N+](=O)[O-])cc1)C(Cl)Cl [CHLORAMPHENICOL] | 96 (≈ 297 µM) | > 256 | 48 (≈ 149 µM) | 128 (≈ 396 µM) | > 256 | > 256 | 96 (≈ 297 µM) | > 256 | > 256 | > 256
O=C(O)c1cn(C2CC2)c2cc(N3CCNCC3)c(F)cc2c1=O [CIPROFLOXACIN] | 0.094 (≈ 0.284 µM) | 0.38 (≈ 1.15 µM) | 0.125 (≈ 0.377 µM) | 24 (≈ 72.4 µM) | 0.38 (≈ 1.15 µM) | > 32 | 0.125 (≈ 0.377 µM) | 0.5 (≈ 1.51 µM) | > 32 | > 32
CCN[C@@H]1C[C@H](N)[C@@H](O[C@H]2OC(CN)=CC[C@H]2N)[C@H](O)[C@H]1O[C@H]1OC[C@](C)(O)[C@H](NC)[C@H]1O [NETILMICIN] | 1.5 (≈ 3.15 µM) | 1.5 (≈ 3.15 µM) | 2 (≈ 4.21 µM) | 12 (≈ 25.2 µM) | 2 (≈ 4.21 µM) | 48 (≈ 101 µM) | 2 (≈ 4.21 µM) | 64 (≈ 135 µM) | 32 (≈ 67.3 µM) | 16 (≈ 33.6 µM)
CC(C)(O/N=C(\C(=O)N[C@@H]1C(=O)N2C(C(=O)[O-])=C(C[n+]3ccccc3)CS[C@H]12)c1csc(N)n1)C(=O)O [CEFTAZIDIME] | 4 (≈ 7.32 µM) | 12 (≈ 22 µM) | 6 (≈ 11 µM) | > 256 | 16 (≈ 29.3 µM) | > 256 | 8 (≈ 14.6 µM) | 3 (≈ 5.49 µM) | > 256 | 6 (≈ 11 µM)
CC1(C)S[C@@H]2[C@H](NC(=O)[C@H](C(=O)O)c3ccsc3)C(=O)N2[C@H]1C(=O)O [TICARCILLIN] | 6 (≈ 15.6 µM) | 16 (≈ 41.6 µM) | 24 (≈ 62.4 µM) | > 256 | 24 (≈ 62.4 µM) | > 256 | 12 (≈ 31.2 µM) | 2 (≈ 5.2 µM) | > 256 | 8 (≈ 20.8 µM)
C[C@@H](O)[C@H]1C(=O)N2C(C(=O)O)=C(SCCNC=N)C[C@H]12 [IMIPENEM ANHYDROUS] | 0.19 (≈ 0.635 µM) | 0.19 (≈ 0.635 µM) | 0.25 (≈ 0.835 µM) | > 32 | 0.25 (≈ 0.835 µM) | 1 (≈ 3.34 µM) | 0.25 (≈ 0.835 µM) | 0.5 (≈ 1.67 µM) | 2 (≈ 6.68 µM) | 0.25 (≈ 0.835 µM)
GENTAMICIN | 1 | 1.5 | 1.5 | > 256 | 1.5 | > 256 | 1.5 | 12 | 24 | 6
CCn1cc(C(=O)O)c(=O)c2cc(F)c(N3CCNCC3)cc21 [NORFLOXACIN] | 1.5 (≈ 4.7 µM) | 4 (≈ 12.5 µM) | 2 (≈ 6.26 µM) | 192 (≈ 601 µM) | 4 (≈ 12.5 µM) | > 256 | 1.5 (≈ 4.7 µM) | 12 (≈ 37.6 µM) | > 256 | > 256
CN(C)c1cc(NC(=O)CNC(C)(C)C)c(O)c2c1C[C@H]1C[C@H]3[C@H](N(C)C)C(O)=C(C(N)=O)C(=O)[C@@]3(O)C(O)=C1C2=O [TIGECYCLINE] | 0.094 (≈ 0.161 µM) | 0.38 (≈ 0.649 µM) | 0.125 (≈ 0.213 µM) | 1.5 (≈ 2.56 µM) | 0.5 (≈ 0.854 µM) | 1.5 (≈ 2.56 µM) | 0.125 (≈ 0.213 µM) | 1.5 (≈ 2.56 µM) | 1.5 (≈ 2.56 µM) | 3 (≈ 5.12 µM)
NCC[C@H](O)C(=O)N[C@@H]1C[C@H](N)[C@@H](O[C@H]2O[C@H](CN)[C@@H](O)[C@H](O)[C@H]2O)[C@H](O)[C@H]1O[C@H]1O[C@H](CO)[C@@H](O)[C@H](N)[C@H]1O [AMIKACIN] | 4 (≈ 6.83 µM) | 6 (≈ 10.2 µM) | 6 (≈ 10.2 µM) | > 256 | 8 (≈ 13.7 µM) | 96 (≈ 164 µM) | 4 (≈ 6.83 µM) | 64 (≈ 109 µM) | 96 (≈ 164 µM) | 8 (≈ 13.7 µM)
CN(C)c1ccc(O)c2c1C[C@H]1C[C@H]3[C@H](N(C)C)C(O)=C(C(N)=O)C(=O)[C@@]3(O)C(O)=C1C2=O [MINOCYCLINE] | 0.064 (≈ 0.14 µM) | 0.19 (≈ 0.415 µM) | 0.047 (≈ 0.103 µM) | 1 (≈ 2.19 µM) | 0.125 (≈ 0.273 µM) | 0.5 (≈ 1.09 µM) | 0.064 (≈ 0.14 µM) | 0.125 (≈ 0.273 µM) | 8 (≈ 17.5 µM) | 0.75 (≈ 1.64 µM)
C[C@H]1[C@H](NC(=O)/C(=N\OC(C)(C)C(=O)O)c2csc(N)n2)C(=O)N1S(=O)(=O)O [AZTREONAM] | 12 (≈ 27.6 µM) | 32 (≈ 73.5 µM) | 48 (≈ 110 µM) | 32 (≈ 73.5 µM) | 48 (≈ 110 µM) | > 256 | 32 (≈ 73.5 µM) | 6 (≈ 13.8 µM) | 32 (≈ 73.5 µM) | 16 (≈ 36.7 µM)
NC[C@H]1O[C@H](O[C@H]2[C@H](O)[C@@H](O[C@H]3O[C@H](CO)[C@@H](O)[C@H](N)[C@H]3O)[C@H](N)C[C@@H]2N)[C@H](N)C[C@@H]1O [TOBRAMYCIN] | 0.75 (≈ 1.6 µM) | 1 (≈ 2.14 µM) | 2 (≈ 4.28 µM) | 96 (≈ 205 µM) | 2 (≈ 4.28 µM) | 64 (≈ 137 µM) | 1.5 (≈ 3.21 µM) | 16 (≈ 34.2 µM) | 12 (≈ 25.7 µM) | 4 (≈ 8.56 µM)
CN(C)[C@@H]1C(O)=C(C(N)=O)C(=O)[C@@]2(O)C(O)=C3C(=O)c4c(O)cccc4[C@@](C)(O)[C@H]3C[C@@H]12 [TETRACYCLINE] | 1.5 (≈ 3.38 µM) | 8 (≈ 18 µM) | 1 (≈ 2.25 µM) | 12 (≈ 27 µM) | 8 (≈ 18 µM) | 64 (≈ 144 µM) | 3 (≈ 6.75 µM) | 3 (≈ 6.75 µM) | 32 (≈ 72 µM) | 32 (≈ 72 µM)
CO/N=C(\C(=O)N[C@@H]1C(=O)N2C(C(=O)O)=C(COC(C)=O)CS[C@H]12)c1csc(N)n1 [CEFOTAXIME] | 3 (≈ 6.59 µM) | 6 (≈ 13.2 µM) | 12 (≈ 26.3 µM) | 32 (≈ 70.3 µM) | 8 (≈ 17.6 µM) | > 256 | 4 (≈ 8.78 µM) | 4 (≈ 8.78 µM) | > 256 | 4 (≈ 8.78 µM)
